Many of the other results were omitted from the sample, so hits are more common in it than they were.
XBP1 UPR activ: activators of adaptive XBP1 UPR arm, primary screen, cell-based, CHO-XBP1 luciferase reporter, luminescence, uHTS | IRE1-XBP1 UPR activation; percent of tunicamycin response, DMSO as zero | activation, % at 20 µM | 330,000 tested, 0.33% active | AID 463104, 2010;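 active means versus positive control, 20 µM dose yields 30% or more activation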;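 further: 100% = tunicamycin at 10 µg/mL and 0% = DMSO only wells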
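Material: CHO-XBP1 cells stably carrying IRE1-XBP1-driven luciferase reporter / Amount: 1000 cells per well / Compound: 20 µM, 1% DMSO / Times: 6 h treatment, 37 °C / Detection: luciferase luminescence / Measure: % activation of reporter signal versus tunicamycin and DMSO controls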
VLA-4 inh: inhibition in human VLA-4 binding assay, primary screen, VLA-4 allosteric modulator project, MLPCN library, flow cytometry, VLA-4 expressing cells. AID 2557, 2010. inhibition, % (about 7 µM as worked out from the volumes in the protocol). 330,000 tested, 0.2% active. ligand binding flow cytometry; in the data active means inhibition above about 50%
Beta2AR agonist: beta2AR agonists driving receptor internalization, primary screen, cell-based, FAP fluorogen, flow cytometry; response, % (concentration not given with the values); Beta-2 adrenergic receptor (Homo sapiens), P07550; Am2.2-beta2AR cells; 340,000 tested, 0.43% active;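 active means response above a set limit, near 3 SD of response in nonfluorescent compounds, cut at about 42% in these data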
Target sequence (P07550 whole entry, looked up): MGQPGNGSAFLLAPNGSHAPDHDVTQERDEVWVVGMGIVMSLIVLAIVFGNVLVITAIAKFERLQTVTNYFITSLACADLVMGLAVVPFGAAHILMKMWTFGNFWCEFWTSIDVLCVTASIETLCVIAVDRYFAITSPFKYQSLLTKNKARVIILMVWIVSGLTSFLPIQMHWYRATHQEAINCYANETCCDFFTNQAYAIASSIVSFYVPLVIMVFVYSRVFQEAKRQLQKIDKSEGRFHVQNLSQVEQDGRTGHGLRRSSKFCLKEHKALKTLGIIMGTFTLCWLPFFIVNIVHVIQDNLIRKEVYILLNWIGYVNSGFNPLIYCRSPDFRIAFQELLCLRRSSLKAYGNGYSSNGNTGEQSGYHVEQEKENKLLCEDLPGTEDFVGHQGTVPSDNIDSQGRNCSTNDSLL
CHOP UPR activ: activators of apoptotic CHOP UPR arm, primary screen, cell-based, CHO-CHOP luciferase reporter, luminescence, uHTS; UPR activation; percent of tunicamycin response over DMSO baseline; activation, % at 10 µM; 330,000 tested, 0.34% active;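 active means at 10 µM dose, activation of 40% or more, normalized to positive control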;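 further: 100% = tunicamycin at 10 µg/mL and 0% = DMSO alone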
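Test system: CHO-CHOP cells, stable luciferase reporter of PERK-eIF2a-CHOP signalling | Quantity: 500 CHO-CHOP cells per well | Buffer or medium: F12 plus 10% serum | Compound dosing: 10 µM single point, 0.5% DMSO | Schedule: 6 h compound treatment, 37 °C | Signal: Luciferase luminescence | Control set: Tunicamycin high control, DMSO low control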
CHOP inhibitor: inhibitors of CHOP promoter induction, primary screen, cell-based, unfolded protein response, luciferase reporter; CHO-K1 CHOP-promoter luciferase, tunicamycin-induced, 15-18 h; inhibition, % at 10 µM; 220,000 tested, 3.8% active; AID 2732, 2010;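 active means compounds that reduced the stress-induced luciferase reporter signal by more than about 70% of percent inhibition, limit read from the data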;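 further: 0% = tunicamycin plus vehicle and 100% = wells without tunicamycin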
CHOP confirm: retest of CHOP induction inhibitors, confirmation, cell-based. shares compounds with CHOP inhibitor. CHO-CHOP promoter luciferase reporter, tunicamycin-induced, luminescence. inhibition, % at 10 µM. 2,100 tested, 45% active;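 active means mean of three repeat readings of reporter signal inhibition above a set limit, cut at about 70% in these data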;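 further: 0% = tunicamycin plus vehicle and 100% = wells lacking tunicamycin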
CHOP UPR conf: activators of apoptotic CHOP UPR arm, confirmation, cell-based, CHO-CHOP luciferase reporter, single concentration. shares compounds with CHOP UPR activ. CHO-CHOP cells, CHOP-luciferase reporter luminescence; percent of tunicamycin response, DMSO as zero. activation, % at 10 µM. 1,000 tested, 64% active; in the data active means activation above about 33%;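 further: 0% = DMSO wells and 100% = tunicamycin 10 µg/mL wells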
* marks the source's active call; other numbers are inactive results; i = inactive; · = not tested or not shown.

SMILES	XBP1 UPR activ	VLA-4 inh	Beta2AR agonist	CHOP UPR activ	CHOP inhibitor	CHOP confirm	CHOP UPR conf
CC(=O)Nc1cccc(C(=O)/C=C/c2ccc[nH]2)c1	0.6	-12.2	-3.7	3.6	-15.3	·	·
Cn1c(N)c(C(=O)CSc2nc(C3CC3)n(-c3ccccc3)n2)c(=O)[nH]c1=O	6.0	-3.1	-20.9	0.8	·	·	·
O=c1[nH]sc2ccccc12	·	·	3.0	·	96.9*	-63.3	·
NC(=S)N=Nc1c(O)[nH]c2c(Br)cc(Br)cc12	-1.5	6.0	22.4	1.7	98.2*	7.0	·
O=S(=O)(c1ccc(Cl)cc1)c1snnc1-c1ccccc1	12.2	-0.1	25.7	63.9*	·	-81.9	55.5*
COc1c(-c2ccccc2)oc2c(ccc3occc32)c1=O	3.6	35.1	-0.3	0.1	·	·	·
Cc1cc(NC(=O)CCS(=O)(=O)c2nc(-c3ccccc3)cc(C(F)(F)F)n2)no1	-9.2	28.0	30.4	137.6*	·	-228.8	465.8*
CCOC(=O)c1ccc(N2C(=O)C=CC2=O)cc1	-4.4	31.9	12.4	46.7*	111.9*	-37.0	32.6*
O=c1cc(-c2ccccc2)[nH]n1-c1ccccc1	·	·	-3.6	·	·	·	·
O=C1Nc2ccccc2/C1=C/C(=O)c1cccs1	12.4	11.5	41.0	74.1*	104.4*	-47.2	125.0*
O=C(CCl)c1ccc(Cc2ncc(C(F)(F)F)cc2Cl)s1	7.6	-9.5	21.2	168.8*	103.7*	-119.0	169.1*
COc1ccccc1OCC(=O)OC/C(O)=C(\C#N)c1nc2ccccc2[nH]1	-1.6	-6.9	6.5	3.5	-25.6	·	·
O=C(OCc1nnc(-c2ccccc2)o1)c1ccc(Cl)cc1	·	2.6	-1.4	·	42.4	·	·
CC1=NOC(=O)/C1=C/c1ccc(-c2ccc(Cl)cc2)o1	-8.8	40.7	65.2*	265.2*	108.6*	65.7	34.0*
Cc1c(NC(=O)CSc2nnc(C(C)N(C)C)n2-c2ccccc2)c(=O)n(-c2ccccc2)n1C (stereo not drawn)	·	·	-9.9	·	·	·	·
COc1cccc(NC(=O)c2cnc(SCC(=O)NCc3ccc4c(c3)OCO4)n(C)c2=O)c1	-7.4	0.3	18.8	20.0	·	·	·
Cc1ccc(NN2C(=O)C=C(c3ccccc3)C2=O)cc1	-10.0	·	·	54.4*	107.3*	-138.7	171.6*
O=C1CC(c2cccc(Cl)c2)CC(O)=C1C=Nc1cccc(Cl)c1 (stereo not drawn)	-0.1	-6.9	5.0	51.8*	99.0*	72.3*	3.3
CCOC(=O)c1c(C)[nH]c(C(=O)OC/C(O)=C(\C#N)c2nc3ccccc3[nH]2)c1C	-1.1	-11.6	4.1	-0.3	100.1*	-31.9	·
Cc1ccc(S(=O)(=O)N2[C@@H](c3ccc4c(c3)OCO4)C(C(=O)O)=C[C@H]2C(C)(C)C)cc1	2.0	-15.8	-5.4	0.7	·	·	·
Cc1ccnc2nc(C(=O)OCC(=O)Nc3ccc4c(c3)OCCO4)nn12	-2.0	12.6	3.0	-1.0	·	·	·
Cc1ccc(/C=C2\CCC3=C2OC(N)=C(C#N)C3c2ccc(C)cc2)cc1 (stereo not drawn)	13.2	i	·	91.8*	97.8*	-75.1	80.8*
CC(Sc1nc2ccccc2c(=O)n1CC1CCCO1)C(=O)Nc1ccc(S(N)(=O)=O)cc1 (stereo not drawn)	-1.2	16.9	-11.7	-1.3	·	·	·
CC(=O)Nc1ccc(NC2=C(Cl)C(=O)c3ccccc3C2=O)cc1	-0.8	·	·	45.3*	103.9*	-124.8	19.5
CC(C)C12CN3CC(C(C)C)(CN(C1)C3c1ccc([N+](=O)[O-])o1)C2=O (stereo not drawn)	-2.6	-2.2	6.3	1.6	6.3	·	·
SMILES	XBP1 UPR activ	VLA-4 inh	Beta2AR agonist	CHOP UPR activ	CHOP inhibitor	CHOP confirm	CHOP UPR conf
OC(COc1ccc(Br)cc1)CN1CCC(Cc2ccccc2)CC1 (stereo not drawn)	-4.6	21.6	7.3	-1.6	·	·	·
CCOC(=O)C1=C(Cc2ccc(Cl)cc2)C(=O)c2ccccc2C1=O	-1.1	·	-335.1	117.7*	106.9*	44.9	37.4*
CC1=NOC(=O)/C1=C\c1ccc(-c2cc(Cl)ccc2Cl)o1	-8.2	19.3	80.4*	69.1*	113.5*	-20.3	-8.9
CC(=O)N(C1=C(Cl)C(=O)c2ccccc2C1=O)C1CCCCC1	-0.8	3.5	63.8*	52.8*	102.4*	113.2*	-9.4
CCOc1ccc(N(Cc2ccc(OC)cc2)C(=O)c2ccco2)cc1	-2.3	-0.3	-7.5	-0.9	-0.8	·	·
O=C(NC1(C(=O)O)CCCC1)c1ccccc1	·	·	-13.0	·	·	·	·
O=C(Nc1ccc(O)cc1)c1cc2n(n1)C(C(F)(F)F)CC(c1ccco1)N2 (stereo not drawn)	4.3	-4.7	0.8	-1.4	6.7	·	·
COc1cccc(N=c2oc3ccc(OC)cc3cc2-c2nc3ccccc3[nH]2)c1	1.8	1.8	3.2	5.6	-19.6	·	·
CCOc1cc(NC(=O)CCl)c(OCC)cc1NC(=O)CCl	-4.3	-1.5	-2.3	152.8*	97.6*	79.0*	87.0*
CCOc1cc(C=C(C(=O)OC)C(=O)OC)ccc1OCc1ccc([N+](=O)[O-])cc1	-4.9	1.8	5.7	220.4*	98.6*	-40.3	242.0*
CC(=O)Nc1ccc(S(=O)(=O)N2CCN(C(=O)c3ncoc3-c3ccc(C)cc3)CC2)cc1	0.6	-0.7	-2.5	-0.5	·	·	·
Cc1nc(NC(=O)/C=C/c2ccccc2)n[nH]1	-1.3	7.5	13.9	43.7*	96.8*	49.0	35.0*
CC(C)[Si]1(C(C)C)OCC2OC(n3cnc4c(N)ncnc43)C(N)C2O[Si](C(C)C)(C(C)C)O1 (stereo not drawn)	·	·	-2.2	·	·	·	·
O=C(/C=C/Sc1ccc(C(F)(F)F)cn1)c1ccccc1	-1.1	20.3	-2.2	83.9*	104.0*	-31.2	46.7*
Cn1c(-c2cccc(OCc3ccccc3)c2)nc2c1c(=O)[nH]c(=O)n2Cc1ccccc1	16.3	8.9	-21.2	75.6*	106.3*	78.7*	143.8*
COc1ccccc1N1CCN(Cc2ccc(O)c3ncccc23)CC1	17.6	16.9	15.1	113.1*	101.7*	-66.3	97.5*
O=C(CSCc1ccc(Br)cc1)Nc1ccccc1C(=O)N1CCOCC1	-2.1	1.1	-0.8	0.8	·	·	·
Cc1ccc(C)c(NC(=O)CN(C)C(=O)C2COc3ccccc3O2)c1 (stereo not drawn)	-0.9	-1.4	-1.3	-0.5	·	·	·
CCOC(=O)/C(=C\c1ccc(Cl)cc1)c1nc2sc(C)c(C)c2c(=O)[nH]1	-2.5	17.2	50.6*	59.5*	107.4*	-45.0	198.5*
C=C(C(=O)c1ccccc1)C(c1ccccc1)C(C)C(=O)c1ccccc1 (stereo not drawn)	-0.7	13.8	3.8	1.6	5.9	·	·

Screening data as filed in PubChem BioAssay.
